{"source": "ChEMBL document CHEMBL4689842", "about": "“EUbOPEN Chemogenomics Library wave 1” (2021)", "system": "Fibroblast", "experiment": "Multiplex assay against human fibroblast", "format": "toxicity, cell-based", "outline": "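With compound added, live cells were imaged on a CQ1 microscope at 37°C and 5% CO2; staining with Hoechst33342, BioTracker Green Microtubule Cytoskeleton Dye, MitoTracker Red and Annexin V Alexa Fluor 680 had been done at seeding. The CellPathfinder machine-learning gating scheme split cells into Hoechst high-intensity objects or normal cells, normal cells into healthy, pyknosed or fragmented nuclei, and pyknosed cells into mitotic or apoptotic. The tubulin, mitochondrial-mass and membrane-permeability phenotypes are per cents of healthy-nucleus cells.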", "key": {"[1]": {"details": "12 h, 1 µM, compound concentration 1 uM, replicate 1"}, "[2]": {"details": "12 h, 1 µM, compound concentration 1 uM, replicate 2"}, "[3]": {"details": "12 h, 10 µM, compound concentration 10 uM, replicate 1"}, "[4]": {"details": "12 h, 10 µM, compound concentration 10 uM, replicate 2"}, "[5]": {"details": "24 h, 1 µM, compound concentration 1 uM, replicate 1"}, "[6]": {"details": "24 h, 1 µM, compound concentration 1 uM, replicate 2"}, "[7]": {"details": "24 h, 10 µM, compound concentration 10 uM, replicate 1"}, "[8]": {"details": "24 h, 10 µM, compound concentration 10 uM, replicate 2"}}, "data": [{"smiles": "COC(=N)c1nc2ccc3ncnc(Nc4ccc(OC)cc4F)c3c2s1", "values": [{"measurement": "Population Apoptotic (%)", "setting": "[1]", "value": 55, "unit": "%"}, {"measurement": "Population Fragmented Nuclei (%)", "setting": "[1]", "value": 30, "unit": "%"}, {"measurement": "Population Healthy Nuclei (%)", "setting": "[1]", "value": 60, "unit": "%"}, {"measurement": "Population Hoechst High Intensity Objects (%)", "setting": "[1]", "value": 17, "unit": "%"}, {"measurement": "Population Membrane Permeable-Phenotype (%)", "setting": "[1]", "value": 3, "unit": "%"}, {"measurement": "Population Mitochondria Different-Phenotype (%)", "setting": "[1]", "value": 3, "unit": "%"}, {"measurement": "Population Mitotic Cells (%)", "setting": "[1]", "value": 44, "unit": "%"}, {"measurement": "Population Normal (%)", "setting": "[1]", "value": 82, "unit": "%"}, {"measurement": "Population Pyknosed Nuclei (%)", "setting": "[1]", "value": 9, "unit": "%"}, {"measurement": "Population Tubulin-Different-Phenotype (%)", "setting": "[1]", "value": 1, "unit": "%"}, {"measurement": "Total Cell Count", "setting": "[1]", "value": 119}, {"measurement": "Population Apoptotic (%)", "setting": "[2]", "value": 28, "unit": "%"}, {"measurement": "Population Fragmented Nuclei (%)", "setting": "[2]", "value": 50, "unit": "%"}, {"measurement": "Population Healthy Nuclei (%)", "setting": "[2]", "value": 34, "unit": "%"}, {"measurement": "Population Hoechst High Intensity Objects (%)", "setting": "[2]", "value": 33, "unit": "%"}, {"measurement": "Population Membrane Permeable-Phenotype (%)", "setting": "[2]", "value": 6, "unit": "%"}, {"measurement": "Population Mitochondria Different-Phenotype (%)", "setting": "[2]", "value": 6, "unit": "%"}, {"measurement": "Population Mitotic Cells (%)", "setting": "[2]", "value": 71, "unit": "%"}, {"measurement": "Population Normal (%)", "setting": "[2]", "value": 66, "unit": "%"}, {"measurement": "Population Pyknosed Nuclei (%)", "setting": "[2]", "value": 15, "unit": "%"}, {"measurement": "Population Tubulin-Different-Phenotype (%)", "setting": "[2]", "value": 6, "unit": "%"}, {"measurement": "Total Cell Count", "setting": "[2]", "value": 69}, {"measurement": "Population Apoptotic (%)", "setting": "[3]", "value": 76, "unit": "%"}, {"measurement": "Population Fragmented Nuclei (%)", "setting": "[3]", "value": 20, "unit": "%"}, {"measurement": "Population Healthy Nuclei (%)", "setting": "[3]", "value": 60, "unit": "%"}, {"measurement": "Population Hoechst High Intensity Objects (%)", "setting": "[3]", "value": 11, "unit": "%"}, {"measurement": "Population Membrane Permeable-Phenotype (%)", "setting": "[3]", "value": 7, "unit": "%"}, {"measurement": "Population Mitochondria Different-Phenotype (%)", "setting": "[3]", "value": 0, "unit": "%"}, {"measurement": "Population Mitotic Cells (%)", "setting": "[3]", "value": 23, "unit": "%"}, {"measurement": "Population Normal (%)", "setting": "[3]", "value": 88, "unit": "%"}, {"measurement": "Population Pyknosed Nuclei (%)", "setting": "[3]", "value": 18, "unit": "%"}, {"measurement": "Population Tubulin-Different-Phenotype (%)", "setting": "[3]", "value": 1, "unit": "%"}, {"measurement": "Total Cell Count", "setting": "[3]", "value": 238}, {"measurement": "Population Apoptotic (%)", "setting": "[4]", "value": 100, "unit": "%"}, {"measurement": "Population Fragmented Nuclei (%)", "setting": "[4]", "value": 57, "unit": "%"}, {"measurement": "Population Healthy Nuclei (%)", "setting": "[4]", "value": 35, "unit": "%"}, {"measurement": "Population Hoechst High Intensity Objects (%)", "setting": "[4]", "value": 30, "unit": "%"}, {"measurement": "Population Membrane Permeable-Phenotype (%)", "setting": "[4]", "value": 5, "unit": "%"}, {"measurement": "Population Mitochondria Different-Phenotype (%)", "setting": "[4]", "value": 5, "unit": "%"}, {"measurement": "Population Mitotic Cells (%)", "setting": "[4]", "value": 0, "unit": "%"}, {"measurement": "Population Normal (%)", "setting": "[4]", "value": 69, "unit": "%"}, {"measurement": "Population Pyknosed Nuclei (%)", "setting": "[4]", "value": 7, "unit": "%"}, {"measurement": "Population Tubulin-Different-Phenotype (%)", "setting": "[4]", "value": 5, "unit": "%"}, {"measurement": "Total Cell Count", "setting": "[4]", "value": 82}, {"measurement": "Population Apoptotic (%)", "setting": "[5]", "value": 77, "unit": "%"}, {"measurement": "Population Fragmented Nuclei (%)", "setting": "[5]", "value": 41, "unit": "%"}, {"measurement": "Population Healthy Nuclei (%)", "setting": "[5]", "value": 50, "unit": "%"}, {"measurement": "Population Hoechst High Intensity Objects (%)", "setting": "[5]", "value": 19, "unit": "%"}, {"measurement": "Population Membrane Permeable-Phenotype (%)", "setting": "[5]", "value": 8, "unit": "%"}, {"measurement": "Population Mitochondria Different-Phenotype (%)", "setting": "[5]", "value": 6, "unit": "%"}, {"measurement": "Population Mitotic Cells (%)", "setting": "[5]", "value": 22, "unit": "%"}, {"measurement": "Population Normal (%)", "setting": "[5]", "value": 80, "unit": "%"}, {"measurement": "Population Pyknosed Nuclei (%)", "setting": "[5]", "value": 7, "unit": "%"}, {"measurement": "Population Tubulin-Different-Phenotype (%)", "setting": "[5]", "value": 1, "unit": "%"}, {"measurement": "Total Cell Count", "setting": "[5]", "value": 146}, {"measurement": "Population Apoptotic (%)", "setting": "[6]", "value": 42, "unit": "%"}, {"measurement": "Population Fragmented Nuclei (%)", "setting": "[6]", "value": 44, "unit": "%"}, {"measurement": "Population Healthy Nuclei (%)", "setting": "[6]", "value": 36, "unit": "%"}, {"measurement": "Population Hoechst High Intensity Objects (%)", "setting": "[6]", "value": 30, "unit": "%"}, {"measurement": "Population Membrane Permeable-Phenotype (%)", "setting": "[6]", "value": 7, "unit": "%"}, {"measurement": "Population Mitochondria Different-Phenotype (%)", "setting": "[6]", "value": 7, "unit": "%"}, {"measurement": "Population Mitotic Cells (%)", "setting": "[6]", "value": 57, "unit": "%"}, {"measurement": "Population Normal (%)", "setting": "[6]", "value": 69, "unit": "%"}, {"measurement": "Population Pyknosed Nuclei (%)", "setting": "[6]", "value": 18, "unit": "%"}, {"measurement": "Population Tubulin-Different-Phenotype (%)", "setting": "[6]", "value": 14, "unit": "%"}, {"measurement": "Total Cell Count", "setting": "[6]", "value": 55}, {"measurement": "Population Apoptotic (%)", "setting": "[7]", "value": 65, "unit": "%"}, {"measurement": "Population Fragmented Nuclei (%)", "setting": "[7]", "value": 20, "unit": "%"}, {"measurement": "Population Healthy Nuclei (%)", "setting": "[7]", "value": 62, "unit": "%"}, {"measurement": "Population Hoechst High Intensity Objects (%)", "setting": "[7]", "value": 13, "unit": "%"}, {"measurement": "Population Membrane Permeable-Phenotype (%)", "setting": "[7]", "value": 5, "unit": "%"}, {"measurement": "Population Mitochondria Different-Phenotype (%)", "setting": "[7]", "value": 2, "unit": "%"}, {"measurement": "Population Mitotic Cells (%)", "setting": "[7]", "value": 34, "unit": "%"}, {"measurement": "Population Normal (%)", "setting": "[7]", "value": 86, "unit": "%"}, {"measurement": "Population Pyknosed Nuclei (%)", "setting": "[7]", "value": 17, "unit": "%"}, {"measurement": "Population Tubulin-Different-Phenotype (%)", "setting": "[7]", "value": 1, "unit": "%"}, {"measurement": "Total Cell Count", "setting": "[7]", "value": 246}, {"measurement": "Population Apoptotic (%)", "setting": "[8]", "value": 50, "unit": "%"}, {"measurement": "Population Fragmented Nuclei (%)", "setting": "[8]", "value": 54, "unit": "%"}, {"measurement": "Population Healthy Nuclei (%)", "setting": "[8]", "value": 37, "unit": "%"}, {"measurement": "Population Hoechst High Intensity Objects (%)", "setting": "[8]", "value": 30, "unit": "%"}, {"measurement": "Population Membrane Permeable-Phenotype (%)", "setting": "[8]", "value": 10, "unit": "%"}, {"measurement": "Population Mitochondria Different-Phenotype (%)", "setting": "[8]", "value": 5, "unit": "%"}, {"measurement": "Population Mitotic Cells (%)", "setting": "[8]", "value": 50, "unit": "%"}, {"measurement": "Population Normal (%)", "setting": "[8]", "value": 69, "unit": "%"}, {"measurement": "Population Pyknosed Nuclei (%)", "setting": "[8]", "value": 7, "unit": "%"}, {"measurement": "Population Tubulin-Different-Phenotype (%)", "setting": "[8]", "value": 10, "unit": "%"}, {"measurement": "Total Cell Count", "setting": "[8]", "value": 73}]}]}
